Results on 23 molecules are retold here after ChEMBL document CHEMBL1123517, “Synthesis and antiallergic activity of a novel series of 5-lipoxygenase inhibitors” (J Med Chem, 1986).

A value given as a limit tells only on which side of the number the result lay.

The species entered for assay [1] is Cavia porcellus. Description: Competitive inhibition of LTD4-induced contraction of isolated guinea pig tracheal spiral strips.
The target of assay [2] is T1, Polyunsaturated fatty acid 5-lipoxygenase (Rattus norvegicus, UniProt P12527).
T1 sequence (P12527 whole entry): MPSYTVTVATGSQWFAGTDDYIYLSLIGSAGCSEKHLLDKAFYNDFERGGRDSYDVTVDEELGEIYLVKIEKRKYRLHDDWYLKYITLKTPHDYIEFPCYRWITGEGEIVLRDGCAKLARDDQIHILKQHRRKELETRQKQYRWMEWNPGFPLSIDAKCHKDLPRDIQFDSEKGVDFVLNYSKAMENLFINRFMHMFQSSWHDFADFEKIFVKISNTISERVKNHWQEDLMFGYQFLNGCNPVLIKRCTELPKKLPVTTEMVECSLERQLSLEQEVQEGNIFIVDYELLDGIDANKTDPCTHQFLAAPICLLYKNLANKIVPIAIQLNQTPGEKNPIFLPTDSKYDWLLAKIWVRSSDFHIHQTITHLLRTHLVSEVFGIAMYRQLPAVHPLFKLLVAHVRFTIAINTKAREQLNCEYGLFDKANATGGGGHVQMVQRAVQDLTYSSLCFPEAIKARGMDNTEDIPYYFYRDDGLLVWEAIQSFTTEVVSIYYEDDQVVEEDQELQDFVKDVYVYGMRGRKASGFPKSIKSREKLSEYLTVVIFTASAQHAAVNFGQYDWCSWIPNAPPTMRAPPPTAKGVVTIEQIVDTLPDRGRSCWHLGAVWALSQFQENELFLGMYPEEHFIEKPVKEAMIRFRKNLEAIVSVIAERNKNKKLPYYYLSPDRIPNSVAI
As to the kind of experiment: In vitro for inhibition of 5-HETE production in isolated rat polymorphonuclear leukocytes (PMNs). It is filed as functional. Summed up:
(§1)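 Peritoneal PMNs from female Wistar rats (150–250 g) given 6% glycogen ip; harvested at 24 h by lavage, resuspended at 2×10^7 cells/mL in HBSS with Ca2+/Mg2+ and 10 mM L-cysteine. Drug or vehicle preincubated 10 min at 37 °C; then A23187 (10 μM) plus 0.5 μCi [14C]arachidonic acid for 10 min. Stopped at pH 3.5, ether-extracted; IC50 per metabolite by nonlinear regression.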

The target of assay [3] is T1, Polyunsaturated fatty acid 5-lipoxygenase. As to the kind of experiment: In vitro for inhibition of LTB4 (leukotriene B4) production in isolated rat polymorphonuclear leukocytes (PMNs). It is filed as functional. Summed up: as §1
In assay [4] the test system is Cavia porcellus. As to the kind of experiment: In vivo inhibition of ovalbumin induced bronchoconstriction in guinea pig by 50 mg/kg 10 min prior to challenge. It is filed as functional. The procedure, abridged:
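Male Hartley guinea pigs (350–600 g) sensitized to OA (5 mg ip + 5 mg sc), used 3–5 weeks later under pentobarbital (50 mg/kg ip), artificially ventilated. Indomethacin 10 mg/kg iv 9 min before challenge, chlorpheniramine 1.0 mg/kg iv 1 min later. Drug 50 mg/kg id 10 min before aerosolized 1% OA; controls saline.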

The species named for another assay is Rattus norvegicus. As to the kind of experiment: Compound was tested in vitro for inhibition of 5-HETE production in isolated rat polymorphonuclear leukocytes (PMNs) at 50 uM. It is filed as functional.

Consider `COC(=O)CC(=O)Nc1cccc(COc2ccc(C(C)=O)c(O)c2)c1`, for which, in the assay listed under Cavia porcellus [1], the pKB came out at 4.94. Further, the IC50 in assay [2] is 14.2 µM; in assay [3] it was 11.7 µM. In the assay with Cavia porcellus [4], the inhibition in vivo at 50 mg/kg is 61.4%.
In the case of `COC(=O)CC(=O)Nc1cccc(COc2ccc(C(C)=O)c(OC)c2)c1`, the inhibition in vivo at 50 mg/kg with Cavia porcellus [4] amounted to 64.3%.
With `COC(=O)CCCC(=O)Nc1cccc(COc2ccc(C(C)=O)c(O)c2)c1`, the IC50 was found to be 32.7 µM in assay [2] and 39.3 µM in assay [3]. Further, the inhibition in vivo at 50 mg/kg with Cavia porcellus [4] is -0.1%.
As for `CCCCCC(=O)c1ccc(OCc2cccc(NC(=O)CC(=O)OC)c2)cc1OC`, in the assay with Cavia porcellus [4], the inhibition in vivo at 50 mg/kg turned out to be 0%.
Take `CCc1ccc(OCc2cccc(NC(=O)CCC(=O)OC)c2)cc1OC`: the concentration for half-maximal inhibition (IC50) in assay [2] stood at 5.6 µM; in assay [3], 7.09 µM. Also, the inhibition in vivo at 50 mg/kg with Cavia porcellus [4] amounted to 0.2%.
Consider `COC(=O)C1CC(=O)N(c2cccc(COc3ccc(C(C)=O)c(F)c3)c2)C1` (configuration not stated), for which the IC50 in assay [2] was found to be 5.35 µM; in assay [3], 20.4 µM.
Regarding `COC(=O)CC(=O)Nc1cccc(COc2ccc(C(C)=O)cc2)c1`, the inhibition in vivo at 50 mg/kg in the assay on Cavia porcellus [4] was found to be 37.2%. The inhibition at 50 µM in the assay listed under Rattus norvegicus is less than 50%.
For the molecule `CCc1ccc(OCc2cccc(NC(=O)CC(=O)OC)c2)cc1OC`, the inhibition in vivo at 50 mg/kg in the assay on Cavia porcellus [4] amounted to 0.2%.
As for `CCCCCCc1ccc(OCc2cccc(NC(=O)CC(=O)OC)c2)cc1OC`, the IC50 in assay [2] was 1.59 µM; in assay [3], 1.7 µM. Further, the inhibition in vivo at 50 mg/kg in the assay on Cavia porcellus [4] was -0.2%.
Take `COC(=O)C(=O)Nc1cccc(COc2ccc(C(C)=O)c(F)c2)c1`: the inhibition in vivo at 50 mg/kg with Cavia porcellus [4] came out at 57.3%.
As to `CCCCCC(=O)c1ccc(OCc2cccc(NC(=O)CCC(=O)OC)c2)cc1OC`, the concentration for half-maximal inhibition (IC50) is 3.71 µM in assay [2] and 3.87 µM in assay [3]. Also, in the assay with Cavia porcellus [4], the inhibition in vivo at 50 mg/kg is 0%.
`COC(=O)CC(=O)Nc1cccc(COc2cccc(OC)c2)c1` gave an inhibition at 50 µM in the assay listed under Rattus norvegicus of less than 50%.
In the case of `CCCCCCc1ccc(OCc2cccc(NC(=O)CCC(=O)OC)c2)cc1OC`, the inhibition in vivo at 50 mg/kg in the assay on Cavia porcellus [4] was found to be 0.2%.
As to `COC(=O)C(=O)Nc1cccc(COc2ccc(C(C)=O)c(O)c2)c1`, the half-maximal inhibitory concentration (IC50) in assay [2] is 25.1 µM; in assay [3] it was 39.5 µM. The inhibition in vivo at 50 mg/kg in the assay on Cavia porcellus [4] is 0.1%.
Take `CCCCCC(=O)c1ccc(OCc2cccc(NC(=O)CCC(=O)OC)c2)cc1O`: the inhibition in vivo at 50 mg/kg with Cavia porcellus [4] is 0%.
Same read-out and setting: the result for `COC(=O)CCC(=O)Nc1cccc(COc2ccc(C(C)=O)c(F)c2)c1` reads 20.8%; that for `COC(=O)CCC(=O)Nc1cccc(COc2ccc(C(C)=O)c(O)c2)c1`, 37.9%; that for `COC(=O)CCC(=O)Nc1cccc(COc2ccc(C(C)=O)c(OC)c2)c1`, 0.11%.
Same read-out and setting: in the case of `COC(=O)CCCC(=O)Nc1cccc(COc2ccc(C(C)=O)c(F)c2)c1` it was 0%.
For `CCCc1c(OCc2cccc(NC(=O)CC(=O)OC)c2)ccc(C(C)=O)c1O`, in the assay on Cavia porcellus [4], the inhibition in vivo at 50 mg/kg stood at 24.8%.
On the same count and under the same terms, in the case of `CCCCCC(=O)c1ccc(OCc2cccc(NC(=O)CC(=O)OC)c2)cc1O` it was -0.5%.
Consider `COC(=O)CC(=O)Nc1cccc(COc2ccc(C(C)=O)c(F)c2)c1`, for which the values for the IC50 in assay [2] and in assay [3] were 25.5 µM and 22.5 µM, respectively. Further, the inhibition in vivo at 50 mg/kg in the assay with Cavia porcellus [4] came to 0%.
`CCCc1c(OCCCCc2nnn[nH]2)ccc(C(C)=O)c1O` [TOMELUKAST]: the 50% inhibitory concentration (IC50) in assay [2] is 41 µM; in assay [3], 21.6 µM. The inhibition in vivo at 50 mg/kg in the assay with Cavia porcellus [4] amounted to 78.8%.
